Here are results for 25 molecules from ChEMBL document CHEMBL4732211, “Multifunctional agents based on benzoxazolone as promising therapeutic drugs for diabetic nephropathy” (Eur J Med Chem, 2021).

The target in assay [1] is Aldo-keto reductase family 1 member B1 (Rattus norvegicus, UniProt P07943). Put plainly: Inhibition of Wistar rat lens ALR2 assessed as reduction in NADPH oxidation using D,L-glyceraldehyde and NADPH as substrate preincubated for 10 mins followed by substrate addition and measured for 4 mins by spectrophotometric analysis. It counts as tissue-based.
For assay [2], the target named is Aldo-keto reductase family 1 member A1 (Rattus norvegicus, UniProt P51635). Put plainly: Inhibition of Wistar rat kidney ALR1 assessed as reduction in NADPH oxidation using sodium D-glucuronate and NADPH as substrate preincubated for 10 mins followed by substrate addition and measured for 4 mins by spectrophotometric analysis. It counts as tissue-based.
Sequence of Aldo-keto reductase family 1 member A1 (P51635 whole entry, looked up): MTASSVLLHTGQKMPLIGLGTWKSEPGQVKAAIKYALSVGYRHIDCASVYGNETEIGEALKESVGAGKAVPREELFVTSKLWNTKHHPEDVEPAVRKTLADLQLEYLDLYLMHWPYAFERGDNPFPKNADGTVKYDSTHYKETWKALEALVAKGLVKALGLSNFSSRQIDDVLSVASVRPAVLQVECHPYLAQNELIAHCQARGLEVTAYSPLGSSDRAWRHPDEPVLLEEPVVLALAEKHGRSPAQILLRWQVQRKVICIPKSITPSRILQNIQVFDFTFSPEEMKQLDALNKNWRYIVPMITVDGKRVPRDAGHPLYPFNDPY
For assay [3], the species on record is Rattus norvegicus. As to the kind of experiment: Selectivity index, ratio of IC50 for Wistar rat kidney ALR1 to IC50 for Wistar rat lens ALR2. The essentials:
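Aldose reductases (ALR2, ALR1) prepared from Wistar rats (200-250 g). NADPH loss followed at 340 nm for 4 min after substrate start, following 10 min preincubation. ALR2: pH 6.2 phosphate, 30 °C, NADPH 0.10 mM, D,L-glyceraldehyde 10 mM. ALR1: pH 7.2, 37 °C, NADPH 0.12 mM, D-glucuronate 20 mM. 0.5% DMSO; non-enzymatic rate subtracted. IC50 from log dose-response with ≥3 concentrations (20-80% inhibition), triplicate.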

A short description of assay [4]: Antioxidant activity assessed as DPPH radical scavenging activity at 10 uM after 30 mins by spectrophotometric analysis. It counts as functional. An outline of the steps:
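DPPH in methanol (1 mL, 0.025 mg/mL) plus methanol 1.9 mL and compound in methanol, final 100, 50 and 10 µM; absorbance at 517 nm. Scavenging % = 1 − (A_sample − A_blank)/A_control, where the blank is compound without DPPH. Trolox reference.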
(In general: DPPH is a stable violet radical that fades when it is reduced.)

The subject of assay [5] is Mus musculus. As to the kind of experiment: Inhibition of polyol pathway in STZ-induced Kunming mouse model of diabetes assessed as decrease in sorbitol level in kidney cortex at 80 mg/kg, po administered daily via gavage for 8 weeks and measured at 6 hrs post-final drug dose by fluorospectrophotometric analysis. The class given is functional.
The test system of assay [6] is Mus musculus. As to the kind of experiment: Antioxidant activity in STZ-induced diabetic Kunming mouse assessed as reduction in liver MDA level at 80 mg/kg, po administered daily via gavage for 8 weeks and measured at 6 hrs post-final drug dose relative to STZ-treated group. The class given is functional. Conditions: 1344 h.
The subject of assay [7] is Mus musculus. Put plainly: Reno-protective activity in STZ-induced Kunming mouse model of diabetes assessed as reduction in albumin to creatinine ratio at 80 mg/kg, po administered daily via gavage for 8 weeks. It counts as functional.
Assay [8] has as its system Mus musculus. As to the kind of experiment: Antidiabetic activity in STZ-induced Kunming mouse model of diabetes assessed as reduction in blood glucose level at 80 mg/kg, po administered QD via gavage for 4 weeks and measured at week 2 to 4. The class given is functional, organism-based. Particulars: time 2-4 weeks.
Assay [9] relates to Mus musculus. Put plainly: Reno-protective activity in STZ-induced Kunming mouse model of diabetes assessed as reduction in urinary total protein excretion at 80 mg/kg, po administered daily via gavage for 8 weeks and measured at week 4 relative to control. It counts as functional.
The subject of assay [10] is Mus musculus. As to the kind of experiment: Reno-protective activity in STZ-induced Kunming mouse model of diabetes assessed as reduction in urinary total protein excretion at 80 mg/kg, po administered daily via gavage for 8 weeks and measured at week 6 relative to control. The class given is functional.
The subject of assay [11] is Mus musculus. As to the kind of experiment: Reno-protective activity in STZ-induced Kunming mouse model of diabetes assessed as reduction in urinary total protein excretion at 80 mg/kg, po administered daily via gavage for 8 weeks and measured at week 8 relative to control. It counts as functional.

Calls of active or inactive are those of the source. No cut-off for these calls is given here.

The term IC50 denotes the concentration needed to halve the response being measured. `O=C(O)Cn1c(=O)oc2c(-c3ccc(O)c(O)c3)cccc21`: the IC50 in [1] stood at 0.387 µM; in assay [2] it was 6.6 µM. In [3], the Ratio IC50 amounted to 17. In assay [4], the Activity was determined as 61.7%.

On to `O=C(O)Cn1c(=O)oc2c(-c3ccccc3)cccc21`, for which the IC50 in assay [1] stood at 0.149 µM; in assay [2], 447 µM. Also, the Ratio IC50 in assay [3] stood at 3000.

`O=C(O)Cn1c(=O)oc2c(/C=C/c3ccc(O)cc3)cccc21`: the IC50 in [1] amounted to 0.0348 µM; in [2], 67.6 µM. Moreover, in [3], the Ratio IC50 came out at 1940. The Activity in assay [4] is 22.7%.

For the molecule `COc1ccc(/C=C/c2cccc3c2oc(=O)n3CC(=O)O)cc1OC`, the concentration for half-maximal inhibition (IC50) in assay [1] was 0.0338 µM; in assay [2], 29.5 µM. Further, the Ratio IC50 in [3] was determined as 873.

As to `O=C(O)Cn1c(=O)oc2c(/C=C/c3ccccc3)cccc21`, the IC50 worked out at 0.0547 µM in [1] and 1700 µM in [2]. In assay [3], the Ratio IC50 was 31000.

With `COc1ccc(-c2cccc3c2oc(=O)n3CC(=O)O)cc1`, the IC50 in assay [1] was 0.0238 µM; in [2] it was 1.05 µM. Further, the Ratio IC50 in assay [3] was determined as 44.

As to `O=C(O)Cn1c(=O)oc2c(/C=C/c3ccc(O)c(O)c3)cccc21`, the IC50 is 0.0454 µM in [1] and 0.79 µM in assay [2]. Also, the Ratio IC50 in [3] came to 17. For the same molecule, the Activity in assay [4] was determined as 22.7%.

Take `O=C(O)Cn1c(=O)oc2cccc(/C=C/c3ccccc3)c21`: the IC50 in [1] came to 55 µM; in assay [2] it was 363 µM. The Ratio IC50 in assay [3] was 6.6.

The term inhibition in vivo denotes the percentage by which the read-out fell short of the control. Turning to `CC(/C=C1\SC(=S)N(CC(=O)O)C1=O)=C\c1ccccc1`, the inhibition result in assay [5] is “Active”. Further, the inhibition in vivo at 80 mg/kg in assay [6] is 65%. For the same molecule, the outcome in assay [7], in assay [8], in assay [9] (time 4.0 weeks), in assay [10] (time 6.0 weeks) and in [11] was inactive.

On to `O=C(O)Cn1c(=O)oc2cc(/C=C/c3ccccc3)ccc21`, for which the IC50 was determined as 0.0657 µM in assay [1] and 2.57 µM in [2]. In addition, the Ratio IC50 in assay [3] came out at 39.

On to `O=C(O)Cn1c(=O)oc2ccc(/C=C/c3ccccc3)cc21`, for which the IC50 turned out to be 0.226 µM in [1] and 17.4 µM in [2]. Besides, the Ratio IC50 in assay [3] worked out at 77.

On to `O=C(O)Cn1c(=O)oc2c(-c3ccc(C(F)(F)F)cc3)cccc21`, for which the IC50 in assay [1] is 0.0097 µM; in assay [2], 14.4 µM. In addition, the Ratio IC50 in assay [3] was determined as 1480.

On to `O=C(O)Cn1c(=O)oc2cc(/C=C/c3ccc(O)cc3)ccc21`, for which the IC50 was 0.0465 µM in assay [1] and 575 µM in assay [2]. Further, the Ratio IC50 in assay [3] worked out at 12400.

Turning to `COc1ccc(-c2cccc3c2oc(=O)n3CC(=O)O)c(OC)c1`, the figures for the IC50 in assay [1] and in assay [2] were 0.0855 µM and 72.4 µM, respectively. In assay [3], the Ratio IC50 was 847.

With `CN(C)C(=N)NC(=N)N` [METFORMIN], the inhibition entry in [5] was “inactive”. In addition, the inhibition in vivo at 80 mg/kg came to 43% in assay [6]; 6% in assay [9] (672 h, time 4 weeks); 41% in [10] (1008 h, time 6 weeks); 18% in [11] (1344 h). The inhibition result in assay [7] was “Active”.

`COc1ccc(-c2cccc3c2oc(=O)n3CC(=O)O)cc1OC`: the IC50 was 0.0635 µM in assay [1] and 32.4 µM in assay [2]. The Ratio IC50 in [3] was 510.

As for `O=C(O)Cn1c(=O)oc2c(/C=C/c3ccc(C(F)(F)F)cc3)cccc21`, the IC50 in assay [1] amounted to 0.143 µM; in assay [2] it was 2880 µM. Besides, the Ratio IC50 in assay [3] stood at 20100.

For the molecule `COc1cc(CCc2cccc3c2oc(=O)n3CC(=O)O)ccc1O`, the results for the IC50 in assay [1] and in assay [2] were 0.0901 µM and 15.5 µM, respectively. For the same molecule, in [3], the Ratio IC50 amounted to 172. Also, in assay [4], the Activity is 22.7%.

For `O=C(O)Cn1c(=O)oc2c(-c3ccc(-c4ccc5ccccc5c4)cc3)cccc21`, the IC50 came to 0.023 µM in [1] and 8.9 µM in assay [2]. In addition, the Ratio IC50 in [3] was 387.

Regarding `O=C(O)Cn1c(=O)oc2c(-c3ccc(CO)cc3)cccc21`, the figures for the IC50 in assay [1] and in assay [2] were 0.0245 µM and 30.9 µM, respectively. Moreover, the Ratio IC50 in [3] was found to be 1260.

In the case of `O=C(O)Cn1c(=O)oc2c(-c3ccc(-c4cccc5ccccc45)cc3)cccc21`, the IC50 came to 0.0224 µM in assay [1] and 45.7 µM in assay [2]. Also, in assay [3], the Ratio IC50 came to 2040.

As to `COc1ccc(/C=C/c2cccc3c2oc(=O)n3CC(=O)O)cc1`, the IC50 worked out at 0.0106 µM in assay [1] and 6.3 µM in assay [2]. In addition, in assay [3], the Ratio IC50 came to 594.

Consider `COc1ccc(CCc2cccc3c2oc(=O)n3CC(=O)O)cc1`, for which the IC50 was 0.125 µM in [1] and 174 µM in [2]. For the same molecule, the Ratio IC50 in assay [3] amounted to 1390.

Regarding `CC(C)(C)c1ccc(-c2cccc3c2oc(=O)n3CC(=O)O)cc1`, the 50% inhibitory concentration (IC50) turned out to be 0.0212 µM in [1] and 174 µM in [2]. The Ratio IC50 in [3] amounted to 8200.

Consider `O=C(O)Cn1c(=O)oc2c(-c3ccc(-c4ccccc4)cc3)cccc21`, for which the IC50 in [1] came to 0.0754 µM; in [2], 6.2 µM. For the same molecule, the Ratio IC50 in assay [3] was found to be 82.
